The source of these data is ChEMBL document CHEMBL5042469, “Unique Molecular Interaction with the Histone Deacetylase 6 Catalytic Tunnel: Crystallographic and Biological Characterization of a Model Chemotype” (J Med Chem, 2021).

In one assay the target is T1, Histone deacetylase 8 (Homo sapiens, UniProt Q9BY41).
T1 sequence (Q9BY41 whole entry): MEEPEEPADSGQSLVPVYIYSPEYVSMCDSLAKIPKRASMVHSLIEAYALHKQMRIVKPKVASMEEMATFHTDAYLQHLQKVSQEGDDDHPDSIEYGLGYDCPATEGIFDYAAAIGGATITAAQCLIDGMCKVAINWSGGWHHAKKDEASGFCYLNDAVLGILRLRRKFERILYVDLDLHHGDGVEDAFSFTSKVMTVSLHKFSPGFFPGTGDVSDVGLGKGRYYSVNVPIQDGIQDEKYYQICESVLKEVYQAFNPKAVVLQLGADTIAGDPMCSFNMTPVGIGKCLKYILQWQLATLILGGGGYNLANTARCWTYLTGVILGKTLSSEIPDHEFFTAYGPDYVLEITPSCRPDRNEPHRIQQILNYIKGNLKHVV
In words: Inhibition of full length human HDAC8 using FAM-labeled acetylated peptide as substrate by electrophoretic mobility shift assay. In short, it runs like this:
(§1)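 Full-length human HDAC isoform enzymatic assay by electrophoretic mobility shift, using a FAM-labelled acetylated peptide substrate. […] Values are the mean of duplicate experiments with 95% confidence intervals.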
(Mobility shift assays separate free from complexed probe on a gel.)

A further assay deals with T2, Histone deacetylase 11 (Homo sapiens, UniProt Q96DB2).
T2 sequence (Q96DB2 whole entry): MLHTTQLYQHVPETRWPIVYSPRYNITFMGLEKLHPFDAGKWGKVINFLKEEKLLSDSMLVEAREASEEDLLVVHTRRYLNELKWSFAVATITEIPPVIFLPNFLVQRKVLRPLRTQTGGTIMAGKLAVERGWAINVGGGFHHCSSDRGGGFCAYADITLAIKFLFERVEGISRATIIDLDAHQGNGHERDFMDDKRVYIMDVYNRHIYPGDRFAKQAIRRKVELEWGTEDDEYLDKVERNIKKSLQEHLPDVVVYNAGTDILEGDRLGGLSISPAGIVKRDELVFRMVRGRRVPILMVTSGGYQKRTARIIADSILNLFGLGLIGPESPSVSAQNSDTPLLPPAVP
In words: Inhibition of full length human HDAC11 using FAM-labeled acetylated peptide as substrate by electrophoretic mobility shift assay. The gist of the method: as §1

Another assay addresses Histone deacetylase 3 (Homo sapiens, UniProt O15379). In words: Inhibition of full length human HDAC3 using FAM-labeled acetylated peptide as substrate by electrophoretic mobility shift assay. The gist of the method:
as §1

In assay [1] the target is T3, Protein deacetylase HDAC6 (Homo sapiens, UniProt Q9UBN7).
T3 sequence (Q9UBN7 whole entry): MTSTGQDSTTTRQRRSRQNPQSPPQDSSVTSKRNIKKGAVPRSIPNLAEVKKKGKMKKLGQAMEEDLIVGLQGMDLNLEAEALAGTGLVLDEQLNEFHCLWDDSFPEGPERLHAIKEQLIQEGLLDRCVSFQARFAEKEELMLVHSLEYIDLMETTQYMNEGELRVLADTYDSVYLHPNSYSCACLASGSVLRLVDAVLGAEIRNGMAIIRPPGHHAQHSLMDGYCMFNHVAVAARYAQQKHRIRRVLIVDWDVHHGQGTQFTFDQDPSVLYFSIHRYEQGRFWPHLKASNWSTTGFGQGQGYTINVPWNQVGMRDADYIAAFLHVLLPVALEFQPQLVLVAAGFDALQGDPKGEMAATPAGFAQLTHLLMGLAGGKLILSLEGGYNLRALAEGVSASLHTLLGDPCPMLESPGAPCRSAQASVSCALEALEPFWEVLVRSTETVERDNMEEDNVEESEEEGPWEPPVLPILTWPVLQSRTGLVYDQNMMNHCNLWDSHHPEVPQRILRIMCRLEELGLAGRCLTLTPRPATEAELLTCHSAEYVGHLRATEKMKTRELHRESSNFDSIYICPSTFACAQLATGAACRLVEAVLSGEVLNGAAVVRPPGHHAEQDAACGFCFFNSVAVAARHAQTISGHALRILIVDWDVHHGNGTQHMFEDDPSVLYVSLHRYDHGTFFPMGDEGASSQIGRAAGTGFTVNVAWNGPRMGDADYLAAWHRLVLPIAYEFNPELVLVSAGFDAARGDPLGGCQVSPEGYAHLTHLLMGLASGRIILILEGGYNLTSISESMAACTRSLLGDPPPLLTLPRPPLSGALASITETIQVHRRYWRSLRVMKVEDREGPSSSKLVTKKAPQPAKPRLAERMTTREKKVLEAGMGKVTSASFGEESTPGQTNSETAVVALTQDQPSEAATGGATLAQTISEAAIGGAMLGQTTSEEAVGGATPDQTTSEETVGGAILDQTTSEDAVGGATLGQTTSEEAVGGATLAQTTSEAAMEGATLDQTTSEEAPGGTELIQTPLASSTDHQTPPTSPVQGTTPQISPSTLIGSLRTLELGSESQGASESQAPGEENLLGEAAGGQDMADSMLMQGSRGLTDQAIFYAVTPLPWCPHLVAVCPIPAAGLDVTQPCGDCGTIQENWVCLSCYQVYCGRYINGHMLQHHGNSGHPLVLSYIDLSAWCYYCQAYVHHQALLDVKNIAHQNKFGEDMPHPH
The experiment in a line: Inhibition of full length human HDAC6 using FAM-labeled acetylated peptide as substrate by electrophoretic mobility shift assay.

Chain of Histone deacetylase 3 (O15379 whole entry): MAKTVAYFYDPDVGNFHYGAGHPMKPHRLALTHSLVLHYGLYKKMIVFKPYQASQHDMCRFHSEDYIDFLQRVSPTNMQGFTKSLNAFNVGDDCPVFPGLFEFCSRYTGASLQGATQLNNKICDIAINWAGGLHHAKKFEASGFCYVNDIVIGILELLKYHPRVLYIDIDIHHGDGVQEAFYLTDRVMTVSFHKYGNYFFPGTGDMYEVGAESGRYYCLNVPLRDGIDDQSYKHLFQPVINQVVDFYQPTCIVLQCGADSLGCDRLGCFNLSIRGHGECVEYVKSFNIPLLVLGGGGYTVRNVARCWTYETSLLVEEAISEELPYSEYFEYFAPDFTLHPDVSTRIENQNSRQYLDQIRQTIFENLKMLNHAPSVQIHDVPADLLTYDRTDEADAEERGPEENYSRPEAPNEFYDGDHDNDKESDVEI

For `O=C(NO)c1ccc(CN(Cc2ccc(F)cc2)S(=O)(=O)c2cc(F)c(F)c(F)c2F)cc1`, the IC50 – broadly, the point on the concentration scale where inhibition reaches its midpoint – at Histone deacetylase 8 was 860 nM; at Histone deacetylase 11, greater than 1000 nM; on Histone deacetylase 3, greater than 1000 nM; in assay [1], 21 nM.
Turning to `O=C(NO)c1ccc(CN(Cc2ccccc2)S(=O)(=O)c2cc(F)c(F)c(F)c2F)cc1`, the IC50 was determined as 155 nM on Histone deacetylase 8, 115 nM at Histone deacetylase 11, 697 nM at Histone deacetylase 3 and 5 nM in assay [1].
Regarding `O=C(NO)c1ccc(CN(Cc2ccccc2F)S(=O)(=O)c2cc(F)c(F)c(F)c2F)cc1`, the IC50 was 241 nM at Histone deacetylase 8, 263 nM on Histone deacetylase 11, greater than 1000 nM on Histone deacetylase 3 and 10 nM in assay [1].
For `O=C(NO)c1ccc(CNS(=O)(=O)c2c(F)c(F)c(F)c(F)c2F)cc1`, the IC50 at Histone deacetylase 8, on Histone deacetylase 11 and on Histone deacetylase 3 was greater than 1000 nM each time.
On to `O=C(NO)c1ccc(CN(Cc2ccncc2)S(=O)(=O)c2cc(F)c(F)c(F)c2F)cc1`, for which the IC50 at Histone deacetylase 8 was 581 nM; at Histone deacetylase 11, 472 nM; on Histone deacetylase 3, greater than 1000 nM; in assay [1], 11 nM.
Take `Cc1ccc(CN(Cc2ccc(C(=O)NO)cc2)S(=O)(=O)c2c(F)c(F)c(F)c(F)c2F)cc1`: the IC50 was 101 nM on Histone deacetylase 8, 73 nM at Histone deacetylase 11, greater than 1000 nM at Histone deacetylase 3 and 6 nM in assay [1].
As to `O=C(CCCCCCC(=O)N/N=C/c1ccc(N(c2ccccc2)c2ccccc2)cc1)NO`, the IC50 in assay [1] is 400 nM.
For `CN(C)c1ccc(CN(Cc2ccc(C(=O)NO)cc2)S(=O)(=O)c2c(F)c(F)c(F)c(F)c2F)cc1`, the IC50 is greater than 1000 nM at Histone deacetylase 8, greater than 1000 nM on Histone deacetylase 11, greater than 1000 nM on Histone deacetylase 3 and 29 nM in assay [1].
As for `O=C(NO)c1ccc(CN(Cc2ccncc2)S(=O)(=O)c2c(F)c(F)c(F)c(F)c2F)cc1`, the IC50 is greater than 1000 nM on Histone deacetylase 8, greater than 1000 nM at Histone deacetylase 11, greater than 1000 nM on Histone deacetylase 3 and 14 nM in assay [1].
With `O=C(NO)c1ccc(CN(Cc2ccc(F)cc2)S(=O)(=O)c2c(F)c(F)c(F)c(F)c2F)cc1`, the half-inhibitory concentration (IC50) at Histone deacetylase 8 was 367 nM; at Histone deacetylase 11, 787 nM; on Histone deacetylase 3, greater than 1000 nM; in assay [1] it was 13 nM.
For `CC(C)(C)c1ccc(CN(Cc2ccc(C(=O)NO)cc2)S(=O)(=O)c2c(F)c(F)c(F)c(F)c2F)cc1` the same measures were 68 nM, 88 nM, greater than 1000 nM and 42 nM.
For `O=C(NO)c1ccc(CN(Cc2cccc(F)c2)S(=O)(=O)c2cc(F)c(F)c(F)c2F)cc1` the same measures were 412 nM, 235 nM, greater than 1000 nM and 14 nM.
For `O=C(NO)c1ccc(CN(Cc2ccc(C(F)(F)F)cc2)S(=O)(=O)c2c(F)c(F)c(F)c(F)c2F)cc1` the same measures were greater than 1000 nM, greater than 1000 nM, greater than 1000 nM and 45 nM.
Turning to `O=C(NO)c1ccc(CN(Cc2ccccc2)S(=O)(=O)c2c(F)c(F)c(F)c(F)c2F)cc1`, the IC50 was 150 nM at Histone deacetylase 8, 122 nM on Histone deacetylase 11, greater than 1000 nM at Histone deacetylase 3 and 9 nM in assay [1].
As to `O=C(NO)c1ccc(CN(Cc2ccccn2)S(=O)(=O)c2cc(F)c(F)c(F)c2F)cc1`, the IC50 at Histone deacetylase 8 turned out to be 332 nM; on Histone deacetylase 11, 941 nM; on Histone deacetylase 3 it was 896 nM; in assay [1], 6 nM.
